From ChEMBL document CHEMBL1142518, “Potential nicotinic acetylcholine receptor ligands from 2,4-methanoproline derivatives” (J Med Chem, 2008)
Calls of active or inactive are those of the source. The calls are words filed in the database; no cut-off is given here.

Key:
[1] = molecular target: Neuronal acetylcholine receptor; alpha3/beta4 (Homo sapiens) (UniProt P30926+P32297); assay: Binding affinity to human nAChR-alpha-3-beta-4 in HEK293 cells; type: cell-based
Procedure, shortened: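 Scintillation proximity assay on membranes from HEK-293 cells expressing cloned human α3β4 nAChR. [3H]epibatidine 2 nM, WGA-coated PVT beads 1.5 mg/well, 30 µg membrane protein/well, in 50 mM Tris-HCl, 150 mM NaCl, 5 mM KCl, pH 7.4. Nonspecific binding defined with 10 µM epibatidine. Equilibrated 2-4 h at room temperature, then scintillation counted. IC50 from 4-parameter logistic fit, converted to Ki by Cheng-Prusoff.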

[2] = molecular target: Neuronal acetylcholine receptor; alpha4/beta2 (Homo sapiens) (UniProt P17787+P43681); assay: Binding affinity to human nAChR-alpha-4-beta-2 in HEK293 cells; type: cell-based
Procedure, shortened: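 Cloned human α4β2 nAChR in HEK-293 cell membranes, tested by SPA radioligand binding. Used [3H]epibatidine 1 nM, WGA-coated PVT beads 1 mg/well and 30 µg membrane protein/well, in Tris-HCl buffer (50 mM, 150 mM NaCl, 5 mM KCl, pH 7.4). Nonspecific binding defined with 10 µM epibatidine. Incubated 2-4 h at room temperature and read by scintillation counting. 4-parameter logistic IC50 converted to Ki by Cheng-Prusoff.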

| SMILES | Activity [1] | Activity [2] |
| --- | --- | --- |
| c1cncc(OCC23CC(CN2)C3)c1 | inactive | inactive |
| c1ccc(OCC23CC(CN2)C3)cc1 | inactive | inactive |
| Cc1cc(CCC23CC(CN2)C3)on1 | inactive | inactive |
| Cc1cc(/C=C/C23CC(CN2)C3)on1 | inactive | inactive |
| Clc1ccc(OCC23CC(CN2)C3)cn1 | inactive | inactive |
| Cc1cc(C23CC(CN2)C3)on1 | inactive | inactive |
